Assay results reported in ChEMBL document CHEMBL3763093, “The molecular structure of thio-ether fatty acids influences PPAR-dependent regulation of lipid metabolism” (Bioorg Med Chem, 2016).
The source made the active and inactive calls. No cut-off for these calls is given here.

What was measured:
[1] = Effect on fatty acid composition in human myotubes assessed as intracellular PUFA n-9 level at 30 uM after 96 hrs (Rvb= 1.78%); type: functional
Outline: (§1)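 Differentiated human myotubes (7 days) treated 96 h with 10 or 30 μM compound or DMSO 0.1% (two controls). Cells washed, harvested, lipids extracted and methylated (methanol, sulfuric acid, 90 °C, 1 h); FA methyl esters quantified by GC with C21:0 internal standard, peaks confirmed by standards and GC/MS; values as mol % of intracellular fatty acids.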

[2] = Effect on fatty acid composition in human myotubes assessed as change in intracellular SFA level at 10 uM after 96 hrs relative to DMSO control; type: functional; outline: as §1
[3] = target: T1, Peroxisome proliferator-activated receptor (Homo sapiens) (UniProt P37231+Q07869+Q03181); assay: Agonist activity at PPAR in human myotubes assessed as FABP3 mRNA expression at 30 uM after 96 hrs by qPCR analysis relative to control
Outline: (§2)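 Myotubes from satellite cells of abdominal muscle biopsies of healthy donors, differentiated 7 days, then exposed 96 h to test lipids (30 μM) vs DMSO 0.1%. Total RNA isolated (RIN ≥7), reverse transcribed, real-time PCR with gene-specific primers; expression expressed relative to DMSO control.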

[4] = Effect on fatty acid composition in human myotubes assessed as intracellular MUFA level at 10 uM after 96 hrs (Rvb= 41.04%); type: functional; outline: as §1
[5] = target: T1, Peroxisome proliferator-activated receptor (Homo sapiens); assay: Agonist activity at PPAR in human myotubes assessed as ANGPTL4 mRNA expression at 30 uM after 96 hrs by qPCR analysis relative to control; outline: as §2
[6] = Effect on fatty acid composition in human myotubes assessed as intracellular tTTA level at 30 uM after 96 hrs; type: functional; outline: as §1
[7] = Effect on fatty acid composition in human myotubes assessed as intracellular TTA level at 10 uM after 96 hrs; type: functional; outline: as §1
[8] = Effect on fatty acid composition in human myotubes assessed as change in intracellular MUFA level at 10 uM after 96 hrs relative to DMSO control; type: functional; outline: as §1
[9] = Effect on fatty acid composition in human myotubes assessed as change in intracellular MUFA level at 30 uM after 96 hrs relative to DMSO control; type: functional; outline: as §1
[10] = Effect on fatty acid composition in human myotubes assessed as intracellular PUFA n-6 level at 30 uM after 96 hrs (Rvb= 13.41%); type: functional; outline: as §1
[11] = Effect on fatty acid composition in human myotubes assessed as intracellular SFA level at 30 uM after 96 hrs (Rvb= 36.16%); type: functional; outline: as §1
[12] = Effect on fatty acid composition in human myotubes assessed as intracellular SFA level at 10 uM after 96 hrs (Rvb= 36.16%); type: functional; outline: as §1
[13] = Effect on fatty acid composition in human myotubes assessed as intracellular PUFA n-9 level at 10 uM after 96 hrs (Rvb= 1.78%); type: functional; outline: as §1
[14] = Effect on fatty acid composition in human myotubes assessed as intracellular TTA level at 30 uM after 96 hrs; type: functional; outline: as §1
[15] = Effect on fatty acid composition in human myotubes assessed as intracellular PUFA n-3 level at 30 uM after 96 hrs (Rvb= […]); type: functional; outline: as §1
[16] = Effect on fatty acid composition in human myotubes assessed as intracellular PUFA n-3 level at 10 uM after 96 hrs (Rvb= 7.47%); type: functional; outline: as §1
[17] = Effect on fatty acid composition in human myotubes assessed as intracellular MUFA level at 30 uM after 96 hrs (Rvb= 41.04%); type: functional; outline: as §1
[18] = Effect on fatty acid composition in human myotubes assessed as intracellular PUFA n-6 level at 10 uM after 96 hrs (Rvb= 13.41%); type: functional; outline: as §1
Homo sapiens [19] = organism: Homo sapiens; assay: Effect on intracellular [14C]oleic acid uptake in human myotubes at 10 to 30 uM preincubated for 96 hrs followed by substrate addition incubated for 4 hrs by liquid scintillation analysis; type: functional, cell-based
Outline: (§3)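 Myotubes differentiated 7 days were pretreated 96 h with 10 or 30 μM compound, 10 nM GW501516 or DMSO 0.1%, then given [1-14C]oleic acid (0.5 μCi/mL, 100 μM) in DPBS with HEPES 10 mM and L-carnitine 1 mM, 4 h at 37 °C. Trapped CO2 and cell-associated label counted by scintillation; uptake = CO2 + CA; Bradford protein; % of DMSO basal; n = 8–15.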

[20] = Effect on total fatty acid level in human myotubes assessed as per mg of protein at 10 to 30 uM; type: ADME
[21] = target: T1, Peroxisome proliferator-activated receptor (Homo sapiens); assay: Agonist activity at PPAR in human myotubes assessed as CD36 mRNA expression at 30 uM after 96 hrs by qPCR analysis relative to control; outline: as §2
[22] = target: T1, Peroxisome proliferator-activated receptor (Homo sapiens); assay: Agonist activity at PPAR in human myotubes assessed as CPT1A mRNA expression at 30 uM after 96 hrs by qPCR analysis relative to control; outline: as §2
[23] = Effect on fatty acid composition in human myotubes assessed as intracellular tTTA level at 10 uM after 96 hrs; type: functional; outline: as §1
[24] = Effect on protein level in human myotubes at 10 to 30 uM; type: ADME
[25] = Effect on fatty acid composition in human myotubes assessed as change in intracellular SFA level at 30 uM after 96 hrs relative to DMSO control; type: functional; outline: as §1
[26] = Effect on fatty acid composition in human myotubes assessed as intracellular PUFA n-3 level at 10 uM after 96 hrs (Rvb= 5.16%); type: functional; outline: as §1
[27] = Effect on fatty acid composition in human myotubes assessed as intracellular SFA level at 10 uM after 96 hrs (Rvb= 31.41%); type: functional; outline: as §1
[28] = Effect on fatty acid composition in human myotubes assessed as intracellular MUFA level at 10 uM after 96 hrs (Rvb= 49.95%); type: functional; outline: as §1
[29] = Effect on fatty acid composition in human myotubes assessed as intracellular MUFA level at 30 uM after 96 hrs (Rvb= 49.95%); type: functional; outline: as §1
[30] = Effect on fatty acid composition in human myotubes assessed as intracellular PUFA n-6 level at 10 uM after 96 hrs (Rvb= 11.46%); type: functional; outline: as §1
[31] = Effect on fatty acid composition in human myotubes assessed as intracellular dTTA level at 10 uM after 96 hrs; type: functional; outline: as §1
[32] = Effect on fatty acid composition in human myotubes assessed as intracellular PUFA n-9 level at 30 uM after 96 hrs (Rvb= 1.89%); type: functional; outline: as §1
[33] = Effect on fatty acid composition in human myotubes assessed as intracellular PUFA n-3 level at 30 uM after 96 hrs (Rvb= 5.16%); type: functional; outline: as §1
[34] = Effect on fatty acid composition in human myotubes assessed as intracellular PUFA n-6 level at 30 uM after 96 hrs (Rvb= 11.46%); type: functional; outline: as §1
[35] = Effect on fatty acid composition in human myotubes assessed as intracellular SFA level at 30 uM after 96 hrs (Rvb= 31.41%); type: functional; outline: as §1
[36] = Effect on fatty acid composition in human myotubes assessed as intracellular PUFA n-9 level at 10 uM after 96 hrs (Rvb= 1.89%); type: functional; outline: as §1
[37] = Effect on fatty acid composition in human myotubes assessed as intracellular dTTA level at 30 uM after 96 hrs; type: functional; outline: as §1
Homo sapiens [38] = organism: Homo sapiens; assay: Induction of fatty acid oxidation in human myotubes using [14C]oleic acid as substrate preincubated for 96 hrs followed by substrate addition incubated for 4 hrs by liquid scintillation analysis; type: functional; outline: as §3

Compound | Activity [1] [mol%] | Activity [2] [%] | Activity [3] | Activity [4] [mol%] | Activity [7] [mol%] | Activity [8] [%] | Activity [9] [%] | Activity [10] [mol%] | Activity [11] [mol%] | Activity [12] [mol%] | Activity [13] [mol%] | Activity [14] [mol%] | Activity [15] [mol%] | Activity [16] [mol%] | Activity [17] [mol%] | Activity (Homo sapiens [19]) | Activity [20] | Activity [21] | Activity [24] | Activity [25] [%] | other results
CCCCCCC#CCCCCCCSCC(=O)O | 0.87 | 2.2 | Active | 36.3 | 0.06 | -11.6 | -21.3 | 11.63 | 36.3 | 38.85 | 1.32 | 0.32 | 7.09 | 8.41 | 32.32 | inactive | Non-toxic | Active | Non-toxic | 0.7 | fold change (FC) [5]: 35; Activity [6]: 11.34 mol%; Activity [18]: 13.93 mol%; fold change (FC) [22]: < 10; Activity [23]: 3.01 mol%
CCCCCC/C=C\CCCCCCSCC(=O)OC[C@H](COP(=O)([O-])OCC[N+](C)(C)C)OC(=O)CSCCCCCC/C=C\CCCCCC | – | 2.7 | Active | – | 0.01 | -3.6 | -13.1 | – | – | – | – | 0.4 | – | – | – | inactive | Non-toxic | Active | Non-toxic | 4.5 | Activity [26]: 4.74 mol%; Activity [27]: 32.26 mol%; Activity [28]: 48.17 mol%; Activity [29]: 43.41 mol%; Activity [30]: 11.29 mol%; Activity [5]: Active; Activity [31]: 1.87 mol%; Activity [32]: 1.42 mol%; Activity [33]: 4.63 mol%; Activity [34]: 11.45 mol%; Activity [35]: 32.82 mol%; Activity [36]: 1.53 mol%; Activity [37]: 6.08 mol%; Activity [22]: Active
CCCCCCCCCCCCCCSCC(=O)OC[C@H](COP(=O)([O-])OCC[N+](C)(C)C)OC(=O)CSCCCCCCCCCCCCCC [PHOSPHATIDYLCHOLINE] | 1.95 | -2.5 | inactive | 37.48 | 5.5 | -8.8 | -4.4 | 13.31 | 31.79 | 35.14 | 1.88 | 5.9 | 7.3 | 6.98 | 39.28 | inactive | Non-toxic | inactive | Non-toxic | -11.8 | Activity [5]: inactive; Activity [31]: 0.17 mol%; Activity [18]: 12.71 mol%; Activity [37]: 0.34 mol%; Activity [22]: inactive
CCCCCCCCCCCCCCSCC(=O)OC[C@@H](O)COP(=O)([O-])OCC[N+](C)(C)C | 1.97 | -16.3 | – | 37.12 | 7.99 | -9.6 | -19.3 | 13.2 | 23.57 | 30.15 | 2.21 | 19.51 | 7.56 | 7.68 | 33.15 | inactive | Non-toxic | – | Non-toxic | -34.6 | Activity [31]: 0.76 mol%; Activity (Homo sapiens [38]): Dose-dependent effect; Activity [18]: 13.96 mol%; Activity [37]: 0.91 mol%
CCCCCCC#CCCCCCCSCC(=O)OC[C@@H](O)COP(=O)([O-])OCC[N+](C)(C)C | – | 0.7 | Active | – | 0.43 | -21.3 | -13.1 | – | – | – | – | 1.02 | – | – | – | inactive | Non-toxic | Active | Non-toxic | 4.5 | Activity [26]: 5.18 mol%; Activity [27]: 32.02 mol%; Activity [28]: 46.19 mol%; Activity [29]: 40.64 mol%; Activity [30]: 12.4 mol%; fold change (FC) [5]: 25; Activity [6]: 4.15 mol%; Activity [32]: 1.41 mol%; Activity [33]: 5.68 mol%; Activity [34]: 13.42 mol%; Activity (Homo sapiens [38]): Dose-dependent effect; Activity [35]: 33.52 mol%; Activity [36]: 1.48 mol%; fold change (FC) [22]: < 7; Activity [23]: 2.16 mol%
CCCCCCCCCCCCCCSCC(=O)OC[C@@H](O)CO | 1.68 | -18.5 | Active | 38.46 | 7.17 | -6.4 | -19.4 | 13.63 | 22.3 | 29.36 | 1.81 | 20.04 | 8.21 | 8.42 | 33.11 | inactive | Non-toxic | Active | Non-toxic | -38.1 | Activity [5]: Active; Activity [31]: 0.49 mol%; Activity (Homo sapiens [38]): Dose-dependent effect; Activity [18]: 14.15 mol%; Activity [37]: 0.91 mol%; Activity [22]: Active
